CAL PDZ FP-1: blocks peptide binding to human CAL PDZ domain. Q9HD26. purified CAL PDZ, TMR-peptide fluorescence polarization, 1 h. inhibition, % at 20 µM. 330,000 tested, 0.02% active. AID 504414;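 active = highest replicate inhibition of at least 40%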;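 also: plate controls were DMSO neutral control wells for no effect and unlabeled competitor peptide control wells for full effect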
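Material: tagged CAL PDZ domain; buffer or medium: 25 mM sodium phosphate pH 7.4, 150 mM NaCl, TCEP, IgG, Thesit; compound dosing: single point, 20 µM; schedule: 1 h incubation at room temperature before polarization reading; measured by: FP readout, S and P plane fluorescence; read-out basis: percent inhibition from loss of millipolarization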
Keap1 Nrf2 FP: disrupts human Keap1 binding to Nrf2 peptide; Q14145; Keap1 Kelch-Nrf2 peptide fluorescence polarization, 1536-well; inhibition, % at 9.4 µM; 340,000 tested, 0.15% active; in the data active = inhibition above about 12%;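 also: human Keap1 Kelch domain with fluorescein labeled Nrf2 9mer peptide probe; 0% = neutral control wells and 100% = peptide positive control; higher means more block of Keap1 binding to Nrf2 peptide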
LANA-H2B inh: blocks KSHV LANA binding to histone H2A/H2B. Q9QR71. cell-free LANA-H2A/H2B peptide, fluorescence polarization. inhibition, % (no concentration beside the values). 320,000 tested, 0.6% active. AID 2629; in the data active = inhibition mostly above about 10%, no sharp cut-off; inactive = mostly below about 6.7%
Target sequence (Q9QR71 whole entry, looked up): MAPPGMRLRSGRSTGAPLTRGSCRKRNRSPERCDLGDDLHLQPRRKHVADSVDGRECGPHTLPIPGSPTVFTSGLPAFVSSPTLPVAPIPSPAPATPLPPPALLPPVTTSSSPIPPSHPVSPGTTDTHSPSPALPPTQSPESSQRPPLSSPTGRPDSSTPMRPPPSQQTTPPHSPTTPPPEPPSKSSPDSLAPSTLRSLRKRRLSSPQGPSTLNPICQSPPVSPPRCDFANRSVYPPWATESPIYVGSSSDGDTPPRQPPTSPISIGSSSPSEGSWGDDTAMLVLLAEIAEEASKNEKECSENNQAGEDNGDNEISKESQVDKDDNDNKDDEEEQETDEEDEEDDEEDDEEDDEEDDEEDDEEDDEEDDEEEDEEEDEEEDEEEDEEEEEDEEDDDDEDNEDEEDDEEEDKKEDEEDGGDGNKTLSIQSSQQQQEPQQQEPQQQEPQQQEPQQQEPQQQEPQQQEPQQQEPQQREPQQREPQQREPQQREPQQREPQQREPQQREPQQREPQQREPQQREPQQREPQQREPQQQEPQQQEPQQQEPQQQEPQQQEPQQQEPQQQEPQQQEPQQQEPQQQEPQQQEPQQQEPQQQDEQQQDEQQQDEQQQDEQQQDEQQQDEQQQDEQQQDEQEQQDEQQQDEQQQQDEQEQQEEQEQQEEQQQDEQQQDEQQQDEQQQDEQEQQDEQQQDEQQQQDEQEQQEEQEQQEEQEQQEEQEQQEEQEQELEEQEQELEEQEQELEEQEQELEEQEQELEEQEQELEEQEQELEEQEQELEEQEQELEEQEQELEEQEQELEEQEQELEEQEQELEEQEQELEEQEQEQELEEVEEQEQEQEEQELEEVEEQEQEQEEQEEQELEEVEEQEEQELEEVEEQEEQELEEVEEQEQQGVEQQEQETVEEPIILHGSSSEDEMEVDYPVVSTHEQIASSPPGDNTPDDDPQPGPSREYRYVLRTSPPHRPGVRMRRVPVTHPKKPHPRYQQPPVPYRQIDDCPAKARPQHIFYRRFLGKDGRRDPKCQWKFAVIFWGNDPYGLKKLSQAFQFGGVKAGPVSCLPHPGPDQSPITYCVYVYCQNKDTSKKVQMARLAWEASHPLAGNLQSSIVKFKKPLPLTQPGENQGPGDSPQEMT
CAL PDZ FP-2: inhibitors of human CAL PDZ peptide binding. Q9HD26. purified CAL PDZ, TMR-peptide fluorescence polarization, 1 h. inhibition, % at 24.9 µM. 300,000 tested, 0.92% active;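 active = mean inhibition of at least 30% with at least half of replicates also reaching 30%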;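 also: 0% = DMSO neutral control and 100% = excess unlabeled competitor peptide PRC23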
LANA DNA inh: inhibitors of KSHV LANA C-terminal domain DNA binding; AID 504423; 340,000 tested, 0.078% active; inhibition, % at 9 µM; MBP-C-LANA/FAM-LBS DNA binding, fluorescence polarization;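 active = highest replicate inhibition at or above 60% at 9 µM, even if other replicates fall short; inactive = all replicates below 60% inhibition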;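 also: 0% = neutral control wells and 100% = 4 µM acridine orange control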
CaV13 FRET inh: Primary screen for inhibitors of IQ motif and Ca2+-dependent inactivation inhibitor domain binding in CACNA1D, Förster resonance energy transfer in living cells, …. HEK cells, CFP/YFP FRET ICDI-IQ, plate reader, 10 min; percent FRET-ratio fall versus neutral wells. inhibition, % at 12.3 µM. 340,000 tested, 0.098% active. AID 743397;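 active = mean replicate inhibition of at least 30% and at least 1% of replicates passing that level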;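 also: 0% = median of the neutral control wells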
Numbers without * were called inactive; nt = no result shown; + = active, no number. An excerpt weighted towards active compounds, which were near 1.5% of everything screened.

SMILES	CAL PDZ FP-1	Keap1 Nrf2 FP	LANA-H2B inh	CAL PDZ FP-2	LANA DNA inh	CaV13 FRET inh
O=C(CSc1nnc(CNC(=O)c2cccs2)o1)Nc1ccccc1C(F)(F)F	-0.7	3.5	3.3	103.1*	0.2	-2.3
Cc1ccc(C(C)C)cc1OCCn1cncn1	nt	6.2	-0.4	66.3*	0.1	-1.4
COc1cc(-c2nnc(-c3cc(OC)c(OC)c(OC)c3)o2)cc(OC)c1OC	-1.7	1.9	-9.5	44.3*	-0.8	-0.9
O=C(OCC(=O)N1CCOCC1)c1ccc(O)cc1	0.4	0.9	-3.6	126.5*	-0.9	-3.1
CCc1ccccc1NC(=O)CSC1=C(C#N)C(c2ccc(O)c(OC)c2)C2=C(CCCC2=O)N1 (centres undefined)	-2.3	-7.2	4.4	-0.2	-2.2	nt
O=C(Oc1ccc(Cl)c2cccnc12)c1cccnc1	nt	0.9	2.1	51.8*	-0.2	-12.0
CCOC(=O)c1oc2cc(O)cc(C)c2c(=O)c1-c1cscn1	-1.7	2.2	26.0*	-2.6	0.7	-1.1
Cc1ccccc1-n1nc(C)c(N=O)c1N	-0.1	0.3	30.3*	-4.7	-1.6	2.4
Cc1cc(NS(=O)(=O)c2ccc(NC(=S)NC(=O)c3ccc(F)cc3)cc2)no1	-0.2	1.7	-3.4	-3.5	1.2	-2.5
CC[n+]1c(C)sc2cc(C)ccc21	-1.9	-14.7	9.2*	-1.3	1.0	-8.5
CCNC(=O)N1C[C@H]2CON(C)[C@H]2C[C@H]1c1ccc(N2CCCCC2)cc1	nt	nt	nt	nt	nt	-4.0
CC(C)=C1C(=O)NN(c2cccc(Cl)c2)C1=O	-0.7	2.0	-0.1	74.1*	-0.2	-4.8
O=C(NCCCN1CCOCC1)c1[nH]c(C(F)(F)F)nc1-c1ccccc1	nt	nt	nt	nt	nt	-2.5
COCCNc1ncnc2c1cnn2-c1ccc(Cl)cc1	0.4	3.9	20.4*	-1.8	1.7	-4.2
CC(C)COc1ccc(C(=O)Nc2ccc(N3CCOCC3)cc2N2CCOCC2)cc1	-0.5	-1.6	-1.8	-2.3	-3.2	-9.5
CCOC(=O)[C@H]1[C@H]2COc3ccccc3[C@@H]2N2C(=O)CN(Cc3ccc(C)cc3)C(=O)[C@@]12C	-0.4	7.9	19.7	-5.2	60.6*	7.1
CC(C)C[C@@H](CN1CCC[C@@H]1CN1C(=S)NC[C@@H]1Cc1ccc(O)cc1)N1C[C@H](Cc2ccc(O)cc2)N(CC2CCCCC2)C1=S	nt	nt	nt	nt	nt	-2.8
CC1CCN(C(=O)c2ncn3c2C(=O)NC[C@@H]3C)CC1	nt	nt	nt	nt	nt	-3.3
CCNC(=S)N1CCC(C(O)(c2ccccc2)c2ccccc2)CC1	0.5	3.4	-1.3	-5.9	1.1	-1.5
O=C(Nc1ccc(CN2CCOCC2)cc1)c1ccc(-c2cccc([N+](=O)[O-])c2)o1	-2.2	3.5	26.3*	6.1	0.6	-6.8
O=C(Nc1cccc(-n2cnnn2)c1)c1ccc(C(F)(F)F)cc1	-7.4	-1.6	-1.8	nt	0.8	-5.6
O=[N+]([O-])c1cccnc1N/N=C/c1ccccc1O	-0.6	0.5	-4.4	76.3*	-0.1	-3.6
CC(C)(C)S(=O)(=O)N1C[C@H]2CC(=O)C=C2[C@@H]1CCO	nt	nt	nt	nt	nt	-6.2
COC(=O)[C@]1(C)N[C@H](CN(C)C(=O)Nc2ccc(Cl)cc2)[C@@H]2C(=O)N(Cc3ccccc3)C(=O)[C@@H]21	0.2	-1.2	+	-4.0	2.1	-7.3
CC(=O)Nc1ccccc1NC(=O)C/C(C)=N/NC(=O)c1ccc([N+](=O)[O-])c(Cl)c1	-0.6	-3.4	-1.0	30.1*	0.7	-5.1
SMILES	CAL PDZ FP-1	Keap1 Nrf2 FP	LANA-H2B inh	CAL PDZ FP-2	LANA DNA inh	CaV13 FRET inh
O=C(NC1CCCCC1)C(c1cccc2ccccc12)n1c(=O)c(-c2ccco2)nc2ccccc21 (centres undefined)	nt	nt	nt	nt	nt	-6.2
COC(=O)C1=C(C)N(Cc2ccccc2C(F)(F)F)C(=NCc2ccccc2)NC1c1ccc(Cl)cc1 (centres undefined)	nt	nt	nt	nt	nt	-3.3
O=C(Nc1cccc(Cl)c1)C1CCCN(S(=O)(=O)c2ccc(F)cc2)C1 (centres undefined)	-0.1	-4.0	nt	0.5	-0.9	-9.1
C[C@]12c3[nH]c4cc(-c5ccco5)ccc4c3CCN1C(=O)[C@@H](CC(=O)NCCC1=CCCCC1)C[C@@H]2C(=O)N1CCCCC1	0.4	-6.9	nt	47.8*	0.8	-5.9
CCOCCCNC(=S)N1CCN(Cc2ccc3c(c2)OCO3)CC1	-0.4	-2.9	-5.3	-0.7	-2.8	4.1
COc1cc(C(=O)OCC(=O)N2CCCCC2C)ccc1OCc1c(C)noc1C (centres undefined)	0.1	5.1	-4.1	45.7*	-2.4	-5.6
COCCn1c(SCC(=O)Nc2cccnc2Cl)nc2cc(Cl)ccc2c1=O	-0.2	2.0	4.6	7.8	0.6	-16.9
CCN(CC(=O)Nc1c(F)cccc1F)C(=O)c1cccn1C	nt	nt	nt	nt	nt	-11.8
COCC(C)NC(=O)c1cc(-c2ccccc2OC)on1 (centres undefined)	-1.1	4.7	21.3*	nt	2.1	-7.1
CCN(C[C@H]1N[C@@](Cc2ccccc2)(C(=O)OC)[C@H]2C(=O)N(C)C(=O)[C@@H]12)C(=O)c1ccccc1	0.9	2.2	nt	-4.8	-2.2	-2.6
O=C(NCc1ccccc1)c1ncn[nH]1	0.2	0.2	-0.2	111.8*	1.5	1.3
COc1ccccc1/C=C/CN1CCCC(CO)(Cc2cccc(Cl)c2)C1 (centres undefined)	-3.5	-0.1	0.0	2.4	-2.0	-6.2
CCCCCCCCN1C(=O)[C@@H](CC(=O)N2CCN(C(=O)C3CC3)CC2)C[C@@]2(C(=O)OC)C1=C[C@H](C(C)(C)C)O[C@@H]2C	nt	nt	nt	nt	nt	-7.5
COCCN(C(=O)CSc1nc2ccccc2s1)c1c(N)n(Cc2ccccc2)c(=O)[nH]c1=O	-0.7	-3.1	nt	99.1*	9.2	-3.7
COc1ccc(C(C(=O)NCCC(C)C)N(CCO)C(=O)c2snc(C(N)=O)c2N)cc1 (centres undefined)	0.1	-4.2	23.3*	-5.2	2.0	0.1
COCc1[nH][nH]c(=O)c1/C=N/N1CCOCC1	-1.4	-0.2	4.5	43.3*	-1.0	-2.2
CCCc1cc(=O)oc2cc(C)cc(OCC(=O)NCc3ccccn3)c12	-2.3	-0.5	-6.3	-1.9	-0.5	-14.5
COC(=O)C1=C(C)N(Cc2cccc(C(F)(F)F)c2)C(=NCc2ccccc2C(F)(F)F)NC1c1ccc(Cl)cc1 (centres undefined)	nt	nt	nt	nt	nt	-4.9
COc1cc(OC)cc(C(=O)N[C@H](C(=O)Nc2ccc3c(c2)OCO3)C(C)C)c1	1.3	1.3	2.4	-14.0	-9.3	-1.9
O=C(Cc1csc(Nc2nc(=S)[nH]c3ccccc23)n1)N1CCN(c2cccc(Cl)c2)CC1	-1.1	-1.5	-4.9	54.5*	-0.4	1.8

Compound activity as filed in PubChem.
